Screening data: PubChem BioAssay, The Scripps Research Institute Molecular Screening Center
An excerpt weighted towards active compounds, which were near 4.2% of everything screened.
CHO parental Ca – ATP-evoked calcium signal inhibitors, parental CHO, primary screen, counter-screen for OX1R antagonist project, cell-based, fluorescence, Fluo-8 calcium dye; parental CHO-K1, ATP-induced calcium, Fluo-8 fluorescence; inhibition, % at 5.6 µM; hit rate 0.63% among 330,000; AID 463079, 2010;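 active means inhibition above that plate's mean sample inhibition plus 3 SD, cut at about 26% in these data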;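 further: 0% = ATP-challenged DMSO wells and 100% = DMSO wells without ATP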
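test system = CHO parental line | reagent = ATP stimulus | measured by = intracellular calcium via Fluo-8 no-wash fluorescent dye | control set = ATP and no-ATP DMSO wells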
TAAR1 antag – human TAAR1 antagonists, primary screen, Fluo-8 calcium fluorescence, CHO RD-HGA16 cells | Trace amine-associated receptor 1 (Homo sapiens), Q96RJ0 | antagonist | inhibition, % at 3 µM | hit rate 1.5% among 360,000;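 active means inhibition above a per-plate cutoff, the mean inhibition of test compounds on that plate plus 3 SD, cut at about 49% in these data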;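 further: 0% = DMSO plus EC80 beta-PEA response and 100% = DMSO alone without agonist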
Target sequence (Q96RJ0 whole entry, looked up): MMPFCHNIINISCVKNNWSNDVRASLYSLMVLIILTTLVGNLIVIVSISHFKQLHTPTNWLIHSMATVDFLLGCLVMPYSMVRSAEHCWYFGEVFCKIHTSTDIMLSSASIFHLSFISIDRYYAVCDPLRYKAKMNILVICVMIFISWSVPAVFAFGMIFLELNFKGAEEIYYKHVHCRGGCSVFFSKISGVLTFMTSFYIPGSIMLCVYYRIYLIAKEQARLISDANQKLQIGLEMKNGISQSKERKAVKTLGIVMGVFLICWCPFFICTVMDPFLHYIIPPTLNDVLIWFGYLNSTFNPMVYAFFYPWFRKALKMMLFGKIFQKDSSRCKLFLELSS
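Test system – hTAAR1-expressing CHO RD-HGA16 cells, Gα16-coupled · Also added – β-PEA at EC80 concentration, post-compound challenge · Compound – 3 µM, single point · Incubation – dye loading 75 min at 37 °C, then 30 min room temperature · Measured by – Fluo-8 intracellular calcium dye fluorescence, real-time kinetic reads · Benchmarks – vehicle and agonist controls · Replicates – singlicate, one well per test compound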
TAAR1 agonist – human TAAR1 agonists, primary screen, Fluo-8 calcium fluorescence, CHO RD-HGA16 cells | vehicle wells 0%, saturating PEA agonist 100% | activation, % at 3 µM | hit rate 0.99% among 360,000 | AID 624467, 2012;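 active means activation above the mean activation of all test compounds in the run plus 3 SD, cut at about 38% in these data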
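System: CHO-derived RD-HGA16 cells with stable Gα16 and human TAAR1 / Times: 17-24 h plating, Fluo-8 75 min 37 °C, 30 min RT / Technique: calcium-sensitive Fluo-8 signal, excitation 470-495, emission 515-575 nm / Measure: % activation relative to PEA EC100 response / Benchmarks: DMSO and PEA EC100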
OX1R antag-1 – antagonists of human orexin 1 receptor (OX1R); Orexin/Hypocretin receptor type 1 (Homo sapiens), O43613; hit rate 1.8% among 330,000; AID 485270, 2010; OX1R-expressing cells, FRET antagonist read-out; inhibition, % at 6.6 µM; in the data active means inhibition mostly above about 38%, no sharp cut-off; inactive means mostly below about 40%;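 further: 0% = agonist challenge alone and 100% = reference antagonist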
OX1R antag-2 – OX1R (HCRTR1) antagonists, primary screen, fluorescence, CHO/OX1R cells, Fluo-8 calcium, orexin A; hit rate 0.43% among 330,000; inhibition, % at 5 µM; Fluo-8 calcium fluorescence;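 active means inhibition above its plate's threshold, mean inhibition of all tested compounds on the plate plus 3 SD, cut at about 37% in these data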;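 further: 0% = orexin A challenge wells and 100% = SB-334867-A antagonist wells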
GalR3 antagonist – GalR3 antagonists in HEK293 cells, primary screen, cell-based, fluorescence readout; Galanin receptor type 3 (Homo sapiens), O60755; HEK293 GalR3-CNG cAMP membrane potential fluorescence; galR3 body fused to GalR1 C-terminus; inhibition, % at 3 µM; hit rate 0.44% among 360,000; AID 651719, 2012;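 active means inhibition above the screen-wide average plus 3 SD, cut at about 13% in these data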;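 further: forskolin and galanin both at EC90 stimulate the cells; cAMP rise reported by CNG channel membrane potential dye signal; 0% = forskolin plus galanin with DMSO and 100% = forskolin alone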
Target sequence (O60755 1-299 limits assumed): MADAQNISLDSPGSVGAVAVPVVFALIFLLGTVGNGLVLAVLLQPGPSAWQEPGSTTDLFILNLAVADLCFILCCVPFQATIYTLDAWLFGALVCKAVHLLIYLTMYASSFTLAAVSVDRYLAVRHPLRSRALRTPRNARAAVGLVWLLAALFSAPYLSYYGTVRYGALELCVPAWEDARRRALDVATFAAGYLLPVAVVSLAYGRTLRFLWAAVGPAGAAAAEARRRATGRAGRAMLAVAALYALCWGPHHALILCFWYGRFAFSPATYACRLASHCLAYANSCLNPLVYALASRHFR
TAAR1 ag confirm – human TAAR1 agonists, retest of hits, confirmation, Fluo-8 calcium fluorescence, CHO RD-HGA16 cells; shares compounds with TAAR1 agonist; scaled: DMSO 0%, maximal phenethylamine 100%; activation, % at 3 µM; hit rate 82% among 2,400; AID 651783, 2012;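 active means activation above a cutoff set at the run's mean compound activation plus 3 SD, cut at about 39% in these data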
Ga16 ag counter – nonselective calcium mobilization agonists, CHO-Ga16 cells, counter-screen for hTAAR1 agonist project, cell-based, fluorescence, CHO-Ga16 parental line; shares compounds with TAAR1 agonist; hit rate 50% among 2,400; Fluo-8 calcium fluorescence; normalized to maximal ATP response, DMSO zero; AID 651787, 2012; activation, % at 3 µM;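 active means activation above the run cutoff, the mean activation over all tested wells plus 3 SD, cut at about 12% in these data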;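 further: 0% = DMSO wells and 100% = maximal ATP response on the peak over basal ratio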
TAAR1 desensitize – TAAR1 desensitization by agonist hits, confirmation, counter-screen for TAAR1 agonist project, cell-based, fluorescence, tachyphylaxis. shares compounds with TAAR1 agonist. CHO RD-HGA16 hTAAR1, Fluo-8 calcium, beta-PEA response inhibition. inhibition, % at 3 µM. hit rate 46% among 2,400. AID 651951, 2012;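 active means inhibition above the run cutoff, the mean inhibition of all test compounds plus 3 SD, cut at about 49% in these data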;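 further: beta-PEA stimulus applied at its EC80; loss of beta-PEA calcium signal after compound pretreatment read as receptor desensitization; 0% = DMSO with beta-PEA at EC80 and 100% = DMSO alone without agonist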
Ga16 antag count – inhibition of ATP-evoked calcium response in CHO-Ga16 cells, counter-screen for TAAR1 agonist project, cell-based, fluorescence. shares compounds with TAAR1 agonist. hit rate 39% among 2,400. CHO-Ga16 ATP-induced calcium, Fluo-8 fluorescence. AID 651952, 2012. inhibition, % at 3 µM;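 active means inhibition above the plate's mean compound inhibition plus 3 SD, computed per plate, cut at about 22% in these data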;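 further: 0% = EC80 ATP with DMSO and 100% = DMSO wells without ATP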
* = called active by the depositor; . = no result shown; ! = not active in a repeat.

SMILES	CHO parental Ca	TAAR1 antag	TAAR1 agonist	OX1R antag-1	OX1R antag-2	GalR3 antagonist	TAAR1 ag confirm	Ga16 ag counter	TAAR1 desensitize	Ga16 antag count
Cc1nc2ccccc2c2oc(C(=O)N3CCC(C)CC3)cc12	-24.1	-3.0	-0.9	13.5	-41.1	-4.8	.	.	.	.
CCCCOc1ccc(CSC(=N)N)cc1Cl	0.5	0.7	100.5*	-4.6	-30.9	2.1	108.5*	55.4*	60.7*	27.4*
O=C(COC(=O)C1CC1)Nc1cccc(Cl)c1	.	-12.7	0.2	.	.	-1.7	.	.	.	.
CCCC[C@@H]1CNCCN1CCc1cccc(F)c1	-5.2	2.4	61.9*	35.7	-30.5	-2.7	75.1*	9.1	45.6	9.6
O=C(NCCc1ccccc1)c1ccc2c(=O)[nH]c3c(C(=O)NCC4CCCO4)sc(=S)n3c2c1 (stereo not drawn)	-6.2	52.4*	64.6*	51.6*	-4.1	-3.3	90.1*	6.0	82.2*	21.7*
O=C(O)C1CCCCC1C(=O)NCCc1ccc(Cl)cc1 (stereo not drawn)	1.4	16.6	70.2*	19.0	-19.7	-5.0	54.1*	0.0	6.7	5.3
O=C(O)CCN1C(=O)c2ccc(NC(=O)c3cccs3)cc2C1=O	-0.7	-7.6	1.6	18.6	-18.0	-1.9	.	.	.	.
CCN(CC)CCN1C(=O)c2oc3ccccc3c(=O)c2C1c1ccccc1 (stereo not drawn)	-5.3	.	.	23.2	-18.0	.	.	.	.	.
CC(C)c1cc(C(=O)NCCc2cccs2)c(N)s1	.	.	.	.	.	1.8	.	3.2	.	10.4
O=C(NC1CCCc2ccccc21)c1cccc(S(=O)(=O)N2CCN(c3ccccc3)CC2)c1 (stereo not drawn)	-0.8	-4.7	46.7*	4.4	16.6	-3.6	29.9	10.7	25.9	21.5*
O=C(NCc1ccco1)NC12CC3CC(CC(C3)C1)C2	3.3	-13.2	16.3	15.2	1.4	-5.1	.	.	.	.
CC(Sc1ccccn1)C(=O)Nc1ccccc1 (stereo not drawn)	-4.4	13.2	4.8	5.6	-13.2	-3.7	.	.	.	.
O=C(C[C@@H]1C=C[C@H](NC(=O)Cc2ccccn2)[C@@H](CO)O1)NCCc1ccccc1	.	.	.	.	.	1.3	.	5.7	.	7.7
CCCCCC(=O)N1C[C@@H](n2cc(COC(=O)c3ccccc3)nn2)[C@H](O)C[C@@H]1c1ccccc1	.	36.9	4.4	.	.	-6.6	.	.	.	.
O=C(c1ccccc1)c1ccc(OCC(O)CNCc2ccc(Cl)cc2)cc1 (stereo not drawn)	-14.9	17.6	49.5*	-1.9	-28.3	-10.5	48.1*	17.4*	25.6	27.7*
COc1ccc(N/N=C/c2c(C(=O)O)ccc3ccccc23)cc1	-16.4	5.6	62.4*	29.6	-14.2	-7.5	62.3*	13.3*	34.6	17.7
COCCCNCCCCOc1c(Cl)cc(C)cc1Br	-8.7	32.2	58.8*	1.8	-29.1	-4.9	91.5*	22.4*	76.8*	7.6
COc1ccc2c(c1)C1(C)CC(C)(C)N2C(=O)N1c1ccccc1 (stereo not drawn)	-25.7	10.7	44.1*	3.6	-40.4	-0.2	15.7	8.3	3.2	9.7
O=C(NCCc1cccs1)c1ccc(Cl)cc1	-10.9	46.8	78.6*	11.5	-14.6	-6.1	84.1*	2.3	76.1*	6.5
Cc1nn(CC(=O)N2CCc3ccccc3C2)c(C)c1[N+](=O)[O-]	4.0	-13.2	57.9*	48.8	-9.4	8.0	68.6*	0.9	22.9	2.8
COCC(=O)Nc1sc2c(c1C(=O)OC)CCCC2	-21.4	-9.1	0.7	17.9	-19.5	-5.8	.	.	.	.
COc1ccc(Nc2nc(N3CCCC3)c3ccccc3n2)cc1	-1.7	48.2	67.1*	29.6	1.0	-0.2	89.4*	9.4	86.3*	18.7
COCCN(C(=O)CSc1nnc(-c2ccc(C)c(C)c2)o1)c1c(N)n(CC(C)C)c(=O)[nH]c1=O	-7.3	-30.1	-0.3	34.4	-6.9	10.6	.	.	.	.
OCCNc1nc(Nc2ccc(O)cc2)nc2ccccc12	7.0	59.0*	88.4*	6.5	-7.5	-3.3	96.9*	0.0	95.3*	-5.5
Cc1ccc(N=C2N=C(N)c3ccccc32)cc1C	-0.5	-9.0	10.9	9.7	-9.1	-3.6	.	.	.	.
CCOc1ccc(-c2c(C(=O)N/N=C/c3ccoc3)nnn2-c2nonc2N)cc1	-0.8	-20.2	91.7*	7.7	-1.7	-1.1	66.1*	28.9*	6.2	9.7
O=C(c1ccccc1)N1CCN(C(=O)c2ccc([N+](=O)[O-])cc2)CC1	-3.5	0.9	1.6	57.3	-2.0	4.7	.	.	.	.
COc1ccc(-c2c(C(=O)c3ccccc3)[nH]c(N)c2C(N)=O)cc1OC	.	20.5	1.9	.	.	-5.7	.	.	.	.
CN1CCN(c2ccc(NC(=O)CSc3ccccc3)cc2F)CC1	3.9	43.2	57.0*	1.4	-1.2	-3.1	71.3*	5.9	43.1	4.2
O=C(O)C1C2CCC(C2)C1C(=O)NCCc1ccccc1 (stereo not drawn)	5.7	.	.	2.3	3.3	-5.7	.	1.6	.	3.8
